Laboratory results reported in ChEMBL document CHEMBL4689842, “EUbOPEN Chemogenomics Library wave 1” (2021).
“And” between values parts separate entries of the source, which are not always exact repeats. Identical values can stand only once.

How the values were obtained:
Format in all cases: toxicity, cell-based
U2OS [1] = experiment: Incucyte cell viability with U2OS; details: human, 10 µM, compound concentration 10 uM; also: filed as whole numbers so only -1 and 0 and 1 occur
HEK-293T [2] = experiment: Multiplex assay against HEK293T; details: human, 10 µM, compound concentration 10 uM;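 as to Population Tubulin-Different-Phenotype (%): share of the cells with healthy nuclei that show this phenotype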
Procedure, shortened: (§1)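 Four dyes were applied at seeding to live cells: Hoechst33342, BioTracker Green Microtubule Cytoskeleton Dye, MitoTracker Red and Annexin V Alexa Fluor 680. Imaging after compound addition used a CQ1 microscope at 37°C and 5% CO2. CellPathfinder machine-learning gating then sorted cells into Hoechst high-intensity objects or normal cells, normal cells into healthy, pyknosed or fragmented nuclei, and pyknosed cells into mitotic or apoptotic, with tubulin, mitochondrial-mass and membrane-permeability phenotypes given as per cents of healthy-nucleus cells.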

Fibroblast [3] = experiment: Multiplex assay against human fibroblast; details: 10 µM, compound concentration 10 uM; procedure, shortened: as §1
U2OS [4] = experiment: Multiplex assay against U2OS; details: human, 10 µM, compound concentration 10 uM; procedure, shortened: as §1
Fibroblast [5] = experiment: Incucyte cell viability with human fibroblast; details: 10 µM, compound concentration 10 uM; also: filed as whole numbers so only -1 and 0 and 1 occur
HEK-293T [6] = experiment: Incucyte cell viability with HEK293T; details: human, 10 µM, compound concentration 10 uM; also: filed as whole numbers so only -1 and 0 and 1 occur
[7] = 0 h, replicate number 1, timepoint 0 hours
[8] = 0 h, replicate number 2, timepoint 0 hours
[9] = 6 h, replicate number 1, timepoint 6 hours
[10] = 12 h, replicate number 1, timepoint 12 hours
[11] = 18 h, replicate number 1, timepoint 18 hours
[12] = 24 h, replicate number 1, timepoint 24 hours
[13] = 6 h, replicate number 2, timepoint 6 hours

C[C@@H]1CN(c2cc(-c3nn(C)c4ccc(OC5(C)CC5)cc34)ncn2)C[C@H](C)O1 [MLi-2-NC]
Growth Rate (U2OS [1]; [7]): 1 | Growth Rate (U2OS [1]; [8]): 0 | Growth Rate (U2OS [1]; [9]): 1 | Growth Rate (U2OS [1]; [10]): 1 | Growth Rate (U2OS [1]; [11]): 0 | Growth Rate (U2OS [1]; 18 h, replicate number 2, timepoint 18 hours): 1 | Growth Rate (U2OS [1]; [12]): 0 | Growth Rate (U2OS [1]; 24 h, replicate number 2, timepoint 24 hours): 1 | Population Apoptotic (%) (HEK-293T [2]; 12 h, replicate 1): 9% and 22% | Population Fragmented Nuclei (%) (HEK-293T [2]; 12 h, replicate 1): 18% and 14% | Population Healthy Nuclei (%) (HEK-293T [2]; 12 h, replicate 1): 55% and 62% | Population Hoechst High Intensity Objects (%) (HEK-293T [2]; 12 h, replicate 1): 10% and 16% | Population Membrane Permeable-Phenotype (%) (HEK-293T [2]; 12 h, replicate 1): 4% and 3% | Population Mitochondria Different-Phenotype (%) (HEK-293T [2]; 12 h, replicate 1): 5% and 6% | Population Mitotic Cells (%) (HEK-293T [2]; 12 h, replicate 1): 90% and 77% | Population Normal (%) (HEK-293T [2]; 12 h, replicate 1): 89% and 83% | Population Pyknosed Nuclei (%) (HEK-293T [2]; 12 h, replicate 1): 25% and 23% | Total Cell Count (HEK-293T [2]; 12 h, replicate 1): 441 and 673 | Population Apoptotic (%) (HEK-293T [2]; 12 h, replicate 2): 6% and 12% | Population Fragmented Nuclei (%) (HEK-293T [2]; 12 h, replicate 2): 7% and 4% | Population Healthy Nuclei (%) (HEK-293T [2]; 12 h, replicate 2): 87% and 89% | Population Hoechst High Intensity Objects (%) (HEK-293T [2]; 12 h, replicate 2): 2% and 3% | Population Membrane Permeable-Phenotype (%) (HEK-293T [2]; 12 h, replicate 2): 2% | Population Mitochondria Different-Phenotype (%) (HEK-293T [2]; 12 h, replicate 2): 8% and 14% | Population Mitotic Cells (%) (HEK-293T [2]; 12 h, replicate 2): 93% and 87% | Population Normal (%) (HEK-293T [2]; 12 h, replicate 2): 97% and 96% | Population Pyknosed Nuclei (%) (HEK-293T [2]; 12 h, replicate 2): 4% and 6% | Population Tubulin-Different-Phenotype (%) (HEK-293T [2]; 12 h, replicate 2): 5% and 14% | Total Cell Count (HEK-293T [2]; 12 h, replicate 2): 1849 and 1412 | Population Apoptotic (%) (HEK-293T [2]; 24 h, replicate 1): 11% and 25% | Population Fragmented Nuclei (%) (HEK-293T [2]; 24 h, replicate 1): 16% and 12% | Population Healthy Nuclei (%) (HEK-293T [2]; 24 h, replicate 1): 72% and 75% | Population Hoechst High Intensity Objects (%) (HEK-293T [2]; 24 h, replicate 1): 6% and 11% | Population Membrane Permeable-Phenotype (%) (HEK-293T [2]; 24 h, replicate 1): 3% | Population Mitochondria Different-Phenotype (%) (HEK-293T [2]; 24 h, replicate 1): 1% and 5% | Population Mitotic Cells (%) (HEK-293T [2]; 24 h, replicate 1): 88% and 74% | Population Normal (%) (HEK-293T [2]; 24 h, replicate 1): 93% and 88% | Population Pyknosed Nuclei (%) (HEK-293T [2]; 24 h, replicate 1): 10% and 12% | Total Cell Count (HEK-293T [2]; 24 h, replicate 1): 505 and 711 | Population Apoptotic (%) (HEK-293T [2]; 24 h, replicate 2): 3% and 7% | Population Fragmented Nuclei (%) (HEK-293T [2]; 24 h, replicate 2): 24% and 13% | Population Healthy Nuclei (%) (HEK-293T [2]; 24 h, replicate 2): 73% and 83% | Population Hoechst High Intensity Objects (%) (HEK-293T [2]; 24 h, replicate 2): 2% and 4% | Population Membrane Permeable-Phenotype (%) (HEK-293T [2]; 24 h, replicate 2): 5% | Population Mitochondria Different-Phenotype (%) (HEK-293T [2]; 24 h, replicate 2): 2% and 4% | Population Mitotic Cells (%) (HEK-293T [2]; 24 h, replicate 2): 96% and 92% | Population Normal (%) (HEK-293T [2]; 24 h, replicate 2): 97% and 95% | Population Pyknosed Nuclei (%) (HEK-293T [2]; 24 h, replicate 2): 1% and 3% | Total Cell Count (HEK-293T [2]; 24 h, replicate 2): 3187 and 2081 | Population Apoptotic (%) (Fibroblast [3]; 12 h, replicate 1): 65% and 70% | Population Fragmented Nuclei (%) (Fibroblast [3]; 12 h, replicate 1): 24% and 21% | Population Healthy Nuclei (%) (Fibroblast [3]; 12 h, replicate 1): 59% and 61% | Population Hoechst High Intensity Objects (%) (Fibroblast [3]; 12 h, replicate 1): 9% and 12% | Population Mitochondria Different-Phenotype (%) (Fibroblast [3]; 12 h, replicate 1): 3% | Population Mitotic Cells (%) (Fibroblast [3]; 12 h, replicate 1): 34% and 29% | Population Normal (%) (Fibroblast [3]; 12 h, replicate 1): 90% and 87% | Population Pyknosed Nuclei (%) (Fibroblast [3]; 12 h, replicate 1): 16% | Total Cell Count (Fibroblast [3]; 12 h, replicate 1): 234 and 261 | Population Apoptotic (%) (Fibroblast [3]; 12 h, replicate 2): 42% and 50% | Population Fragmented Nuclei (%) (Fibroblast [3]; 12 h, replicate 2): 44% and 53% | Population Healthy Nuclei (%) (Fibroblast [3]; 12 h, replicate 2): 36% and 42% | Population Hoechst High Intensity Objects (%) (Fibroblast [3]; 12 h, replicate 2): 32% and 43% | Population Membrane Permeable-Phenotype (%) (Fibroblast [3]; 12 h, replicate 2): 21% and 15% | Population Mitochondria Different-Phenotype (%) (Fibroblast [3]; 12 h, replicate 2): 7% and 10% | Population Mitotic Cells (%) (Fibroblast [3]; 12 h, replicate 2): 57% and 50% | Population Normal (%) (Fibroblast [3]; 12 h, replicate 2): 67% and 56% | Population Tubulin-Different-Phenotype (%) (Fibroblast [3]; 12 h, replicate 2): 21% and 20% | Total Cell Count (Fibroblast [3]; 12 h, replicate 2): 56 and 83 | Population Apoptotic (%) (Fibroblast [3]; 24 h, replicate 1): 45% and 61% | Population Fragmented Nuclei (%) (Fibroblast [3]; 24 h, replicate 1): 25% and 27% | Population Healthy Nuclei (%) (Fibroblast [3]; 24 h, replicate 1): 59% and 56% | Population Hoechst High Intensity Objects (%) (Fibroblast [3]; 24 h, replicate 1): 12% and 11% | Population Membrane Permeable-Phenotype (%) (Fibroblast [3]; 24 h, replicate 1): 9% and 7% | Population Mitochondria Different-Phenotype (%) (Fibroblast [3]; 24 h, replicate 1): 3% and 9% | Population Mitotic Cells (%) (Fibroblast [3]; 24 h, replicate 1): 54% and 38% | Population Normal (%) (Fibroblast [3]; 24 h, replicate 1): 87% and 88% | Population Pyknosed Nuclei (%) (Fibroblast [3]; 24 h, replicate 1): 14% and 16% | Population Tubulin-Different-Phenotype (%) (Fibroblast [3]; 24 h, replicate 1): 8% and 22% | Total Cell Count (Fibroblast [3]; 24 h, replicate 1): 282 and 230 | Population Apoptotic (%) (Fibroblast [3]; 24 h, replicate 2): 62% and 50% | Population Fragmented Nuclei (%) (Fibroblast [3]; 24 h, replicate 2): 53% and 63% | Population Healthy Nuclei (%) (Fibroblast [3]; 24 h, replicate 2): 21% and 28% | Population Hoechst High Intensity Objects (%) (Fibroblast [3]; 24 h, replicate 2): 33% and 34% | Population Membrane Permeable-Phenotype (%) (Fibroblast [3]; 24 h, replicate 2): 42% and 23% | Population Mitotic Cells (%) (Fibroblast [3]; 24 h, replicate 2): 37% and 50% | Population Normal (%) (Fibroblast [3]; 24 h, replicate 2): 66% and 65% | Population Tubulin-Different-Phenotype (%) (Fibroblast [3]; 24 h, replicate 2): 42% and 30% | Total Cell Count (Fibroblast [3]; 24 h, replicate 2): 48 and 70 | Population Apoptotic (%) (U2OS [4]; 12 h, replicate 1): 80% and 54% | Population Fragmented Nuclei (%) (U2OS [4]; 12 h, replicate 1): 2% | Population Healthy Nuclei (%) (U2OS [4]; 12 h, replicate 1): 93% and 87% | Population Hoechst High Intensity Objects (%) (U2OS [4]; 12 h, replicate 1): 4% and 5% | Population Membrane Permeable-Phenotype (%) (U2OS [4]; 12 h, replicate 1): 19% and 9% | Population Mitochondria Different-Phenotype (%) (U2OS [4]; 12 h, replicate 1): 14% and 30% | Population Mitotic Cells (%) (U2OS [4]; 12 h, replicate 1): 20% and 45% | Population Normal (%) (U2OS [4]; 12 h, replicate 1): 95% and 94% | Population Pyknosed Nuclei (%) (U2OS [4]; 12 h, replicate 1): 3% and 7% | Population Tubulin-Different-Phenotype (%) (U2OS [4]; 12 h, replicate 1): 16% and 29% | Total Cell Count (U2OS [4]; 12 h, replicate 1): 165 and 347 | Population Apoptotic (%) (U2OS [4]; 12 h, replicate 2): 50% and 40% | Population Fragmented Nuclei (%) (U2OS [4]; 12 h, replicate 2): 5% and 7% | Population Healthy Nuclei (%) (U2OS [4]; 12 h, replicate 2): 91% and 88% | Population Hoechst High Intensity Objects (%) (U2OS [4]; 12 h, replicate 2): 9% and 15% | Population Membrane Permeable-Phenotype (%) (U2OS [4]; 12 h, replicate 2): 14% and 7% | Population Mitochondria Different-Phenotype (%) (U2OS [4]; 12 h, replicate 2): 21% and 26% | Population Mitotic Cells (%) (U2OS [4]; 12 h, replicate 2): 50% and 60% | Population Normal (%) (U2OS [4]; 12 h, replicate 2): 90% and 84% | Population Tubulin-Different-Phenotype (%) (U2OS [4]; 12 h, replicate 2): 14% and 41% | Total Cell Count (U2OS [4]; 12 h, replicate 2): 153 and 242 | Population Apoptotic (%) (U2OS [4]; 24 h, replicate 1): 44% and 50% | Population Healthy Nuclei (%) (U2OS [4]; 24 h, replicate 1): 92% | Population Hoechst High Intensity Objects (%) (U2OS [4]; 24 h, replicate 1): 1% | Population Membrane Permeable-Phenotype (%) (U2OS [4]; 24 h, replicate 1): 10% and 3% | Population Mitochondria Different-Phenotype (%) (U2OS [4]; 24 h, replicate 1): 16% and 21% | Population Mitotic Cells (%) (U2OS [4]; 24 h, replicate 1): 55% and 50% | Population Normal (%) (U2OS [4]; 24 h, replicate 1): 98% | Population Tubulin-Different-Phenotype (%) (U2OS [4]; 24 h, replicate 1): 16% and 32% | Total Cell Count (U2OS [4]; 24 h, replicate 1): 226 and 387 | Population Fragmented Nuclei (%) (U2OS [4]; 24 h, replicate 2): 4% and 3% | Population Healthy Nuclei (%) (U2OS [4]; 24 h, replicate 2): 90% and 93% | Population Hoechst High Intensity Objects (%) (U2OS [4]; 24 h, replicate 2): 11% and 4% | Population Membrane Permeable-Phenotype (%) (U2OS [4]; 24 h, replicate 2): 12% and 8% | Population Mitochondria Different-Phenotype (%) (U2OS [4]; 24 h, replicate 2): 27% and 18% | Population Normal (%) (U2OS [4]; 24 h, replicate 2): 88% and 95% | Population Pyknosed Nuclei (%) (U2OS [4]; 24 h, replicate 2): 4% and 3% | Population Tubulin-Different-Phenotype (%) (U2OS [4]; 24 h, replicate 2): 18% and 37% | Total Cell Count (U2OS [4]; 24 h, replicate 2): 183 and 245 | Growth Rate (Fibroblast [5]; [8]): 0 | Growth Rate (Fibroblast [5]; [9]): 0 | Growth Rate (Fibroblast [5]; [13]): 1 | Growth Rate (Fibroblast [5]; [10]): 1 | Growth Rate (Fibroblast [5]; [11]): 0 | Growth Rate (Fibroblast [5]; [12]): 0 | Growth Rate (HEK-293T [6]; [7]): 0 | Growth Rate (HEK-293T [6]; [9]): 1 | Growth Rate (HEK-293T [6]; [13]): 0 | Growth Rate (HEK-293T [6]; [10]): 0 | Growth Rate (HEK-293T [6]; [11]): 0 | Growth Rate (HEK-293T [6]; [12]): 0
